From ChEMBL document CHEMBL5096186, “Design, Synthesis, and Biological Evaluation of Novel Pyrimido[4,5-b]indole Derivatives Against Gram-Negative Multidrug-Resistant Pathogens” (J Med Chem, 2021)
Values after ≈ are worked out from the molar mass of the structure shown.

Key:
[1] = target: T1, hERG (KCNH2) potassium channel (Homo sapiens, UniProt Q12809); test: Inhibition of hERG potassium channel assessed as maximum inhibition rate at 3 uM at -80 mV holding potential incubated for 120 seconds by whole cell-automated voltage clamp analysis assay relative to control; format: toxicity; settings: time 120 sec
T1 sequence (Q12809 whole entry): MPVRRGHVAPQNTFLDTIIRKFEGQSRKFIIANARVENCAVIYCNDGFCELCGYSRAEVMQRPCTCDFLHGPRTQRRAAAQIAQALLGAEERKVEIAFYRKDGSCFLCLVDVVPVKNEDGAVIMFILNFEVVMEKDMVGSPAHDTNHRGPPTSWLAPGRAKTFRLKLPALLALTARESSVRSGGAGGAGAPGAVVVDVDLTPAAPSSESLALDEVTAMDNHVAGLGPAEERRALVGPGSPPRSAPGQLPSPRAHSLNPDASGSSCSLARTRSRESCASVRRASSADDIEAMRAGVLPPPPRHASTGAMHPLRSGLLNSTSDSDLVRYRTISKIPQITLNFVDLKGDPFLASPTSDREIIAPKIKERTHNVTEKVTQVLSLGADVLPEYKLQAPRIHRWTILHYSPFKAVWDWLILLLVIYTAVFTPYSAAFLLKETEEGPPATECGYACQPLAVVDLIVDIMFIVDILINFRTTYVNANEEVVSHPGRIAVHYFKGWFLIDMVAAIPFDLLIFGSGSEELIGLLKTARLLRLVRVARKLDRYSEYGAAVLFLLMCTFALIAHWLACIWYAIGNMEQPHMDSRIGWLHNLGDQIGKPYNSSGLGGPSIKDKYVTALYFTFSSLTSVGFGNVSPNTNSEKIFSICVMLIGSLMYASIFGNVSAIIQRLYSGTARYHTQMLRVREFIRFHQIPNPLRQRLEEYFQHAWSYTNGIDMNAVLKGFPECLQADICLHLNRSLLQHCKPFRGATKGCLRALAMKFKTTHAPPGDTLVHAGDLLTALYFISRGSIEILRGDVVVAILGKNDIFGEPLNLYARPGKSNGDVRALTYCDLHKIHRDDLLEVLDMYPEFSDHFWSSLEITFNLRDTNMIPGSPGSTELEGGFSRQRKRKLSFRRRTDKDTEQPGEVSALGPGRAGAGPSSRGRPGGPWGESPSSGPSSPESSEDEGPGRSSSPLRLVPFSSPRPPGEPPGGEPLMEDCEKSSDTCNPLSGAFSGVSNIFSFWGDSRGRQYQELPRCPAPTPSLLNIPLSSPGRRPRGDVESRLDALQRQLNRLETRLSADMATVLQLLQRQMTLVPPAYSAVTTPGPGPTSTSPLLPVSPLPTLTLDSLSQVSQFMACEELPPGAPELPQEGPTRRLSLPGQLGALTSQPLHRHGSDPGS
In short: (§1)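 Automated whole-cell patch clamp, holding potential −80 mV. Voltage protocol applied every 20 s. Baseline set with external solution containing 0.1% DMSO and stabilised 3 min. Compound applied until steady state, at least 3 min, then washout. Maximum tested concentration 40 μM, or 3 μM for cisapride as positive control.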

Escherichia coli [2] = test: Antibacterial activity against multidrug resistant wild type Escherichia coli NCTC 13353 assessed as reduction in bacterial growth incubated for 18 to 20 hrs by CLSI based microdilution method; format: functional; settings: time 18-20 hrs
In short: (§2)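 Broth microdilution per CLSI. Compounds dissolved in DMSO (levofloxacin and meropenem in water) as 64 μg/mL stock, then serial twofold dilutions in broth giving 64 to 0.008 μg/mL. […] Clinical isolates tested as several strains per group; racemic GP-1 served as positive control; values given as MIC ranges.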

Acinetobacter baumannii [3] = test: Antibacterial activity against wild type Acinetobacter baumannii NCTC 13304 assessed as reduction in bacterial growth incubated for 18 to 20 hrs by CLSI based microdilution method; format: functional; settings: time 18-20 hrs; in short: as §2
[4] = tested on: Staphylococcus epidermidis; test: Antibacterial activity against methicillin-sensitive Staphylococcus epidermidis strains 15 1 to 4 assessed as reduction in bacterial growth incubated for 18 to 20 hrs by CLSI based microdilution method; format: functional; settings: time 18-20 hrs; in short: as §2
[5] = Cytotoxicity against human L02 cells assessed as cell viability measured for 48 hrs by CCK-8 assay; format: toxicity, cell-based
In short: (§3)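 Cells seeded at 1 × 10⁴ per well and grown for 48 h. Then exposed to test articles at 1–200 μM for another 48 h (n = 6). Viability by CCK-8 added for 2 h, absorbance read at 450 nm. CC50 calculated and reported as the mean.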

Klebsiella pneumoniae [6] = test: Antibacterial activity agains wild type Klebsiella pneumoniae ATCC BAA-1705 assessed as reduction in bacterial growth incubated for 18 to 20 hrs by CLSI based microdilution method; format: functional; settings: time 18-20 hrs
In short: (§4)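 CLSI broth microdilution. Compounds in DMSO (levofloxacin and meropenem in water), serial twofold dilutions in broth, 64 to 0.008 μg/mL. […] Results reported as MIC ranges across strains.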

Pseudomonas aeruginosa [7] = test: Antibacterial activity against IMP4-producing multidrug resistant Pseudomonas aeruginosa assessed as reduction in bacterial growth incubated for 18 to 20 hrs by CLSI based microdilution method; format: functional; settings: time 18-20 hrs; in short: as §2
[8] = Cytotoxicity against human HEK293 cells assessed as cell viability measured for 48 hrs by CCK-8 assay; format: toxicity, cell-based; in short: as §3
[9] = target: Voltage-gated inwardly rectifying potassium channel KCNH2 (Homo sapiens, UniProt Q12809); test: Inhibition of hERG potassium channel assessed as […] at -80 mV holding potential incubated for 120 seconds by whole cell-automated voltage clamp analysis assay; format: toxicity; in short: as §1
Sequence of Voltage-gated inwardly rectifying potassium channel KCNH2 (Q12809 whole entry): as above

Staphylococcus aureus [10] = test: Antibacterial activity against methicillin-sensitive Staphylococcus aureus strains 15 1 to 4 assessed as reduction in bacterial growth incubated for 18 to 20 hrs by CLSI based microdilution method; format: functional; settings: time 18-20 hrs; in short: as §2
Pseudomonas aeruginosa [11] = test: Antibacterial activity against multidrug resistant Pseudomonas aeruginosa strains 15 1 to 3 assessed as reduction in bacterial growth incubated for 18 to 20 hrs by CLSI based microdilution method; format: functional; settings: time 18-20 hrs; in short: as §2
Escherichia coli [12] = test: Antibacterial activity against ESBL-producing multidrug resistant Escherichia coli assessed as reduction in bacterial growth incubated for 18 to 20 hrs by CLSI based microdilution method; format: functional; settings: time 18-20 hrs; in short: as §2
Acinetobacter baumannii [13] = test: Antibacterial activity agains OXA23-producing multidrug resistant Acinetobacter baumannii assessed as reduction in bacterial growth incubated for 18 to 20 hrs by CLSI based microdilution method; format: functional; settings: time 18-20 hrs; in short: as §2
Pseudomonas aeruginosa [14] = test: Antibacterial activity against wild type Pseudomonas aeruginosa ATCC 27853 assessed as reduction in bacterial growth incubated for 18 to 20 hrs by CLSI based microdilution method; format: functional; settings: time 18-20 hrs; in short: as §4
Escherichia coli [15] = test: Antibacterial activity against ESBL-producing Escherichia coli ATCC 35218 strains 15 1 to 3 assessed as reduction in bacterial growth incubated for 18 to 20 hrs by CLSI based microdilution method; format: functional; settings: time 18-20 hrs; in short: as §4
Klebsiella pneumoniae [16] = test: Antibacterial activity against KPC2-producing multidrug resistant Klebsiella pneumoniae assessed as reduction in bacterial growth incubated for 18 to 20 hrs by CLSI based microdilution method; format: functional; settings: time 18-20 hrs; in short: as §2
Staphylococcus aureus [17] = test: Antibacterial activity against methicillin-resistant Staphylococcus aureus strains 15 1 to 4 assessed as reduction in bacterial growth incubated for 18 to 20 hrs by CLSI based microdilution method; format: functional; settings: time 18-20 hrs; in short: as §2
Klebsiella pneumoniae [18] = test: Antibacterial activity agains wild type Klebsiella pneumoniae ATCC BAA-2470 assessed as reduction in bacterial growth incubated for 18 to 20 hrs by CLSI based microdilution method; format: functional; settings: time 18-20 hrs; in short: as §2
Escherichia coli [19] = test: Antibacterial activity against multidrug resistant wild type Escherichia coli ATCC BAA-2340 assessed as reduction in bacterial growth incubated for 18 to 20 hrs by CLSI based microdilution method; format: functional; settings: time 18-20 hrs; in short: as §2
Escherichia coli [20] = test: Antibacterial activity against Escherichia coli ATCC 35218 strains 15 1 to 3 assessed as reduction in bacterial growth incubated for 18 to 20 hrs by CLSI based microdilution method; format: functional; settings: time 18-20 hrs; in short: as §4
[21] = target: T1, hERG (KCNH2) potassium channel; test: Inhibition of hERG potassium channel assessed as maximum inhibition rate at 40 uM at -80 mV holding potential incubated for 120 seconds by whole cell-automated voltage clamp analysis assay relative to control; format: toxicity; settings: time 120 sec; in short: as §1

**Q.** With `COc1cc(N)c(Cl)cc1C(=O)NC1CCN(CCCOc2ccc(F)cc2)CC1OC` (stereo unspecified) [CISAPRIDE MONOHYDRATE] as the compound, how does the inhibition at 2 min, 3 µM [1] read?
**A.** 97.7%

**Q.** With `CNc1cc(F)cc2c1[nH]c1nc(Oc3cnc(C)nc3)nc(N3CC4CCNC4C3)c12` (racemic) as the compound, how does the MIC (Escherichia coli [2]) read?
**A.** 0.25 µg/mL (≈ 0.575 µM)

**Q.** What about the MIC (Acinetobacter baumannii [3]) of the same compound?
**A.** 0.25 µg/mL (≈ 0.575 µM)

**Q.** What about the MIC [4] of the same compound?
**A.** < 0.008 µg/mL

**Q.** What about the CC50 at 48 h [5] of the same compound?
**A.** 24 µM

**Q.** What about the MIC (Klebsiella pneumoniae [6]) of the same compound?
**A.** 4 µg/mL (≈ 9.21 µM)

**Q.** And the MIC (Pseudomonas aeruginosa [7])?
**A.** 16 µg/mL (≈ 36.8 µM)

**Q.** And the CC50 at 48 h [8]?
**A.** 21.8 µM

**Q.** And the IC50 [9]?
**A.** 12.3 µM

**Q.** What about the MIC (Staphylococcus aureus [10]) of the same compound?
**A.** < 0.008 µg/mL

**Q.** What about the MIC (Pseudomonas aeruginosa [11]) of the same compound?
**A.** 0.5 µg/mL (≈ 1.15 µM)

**Q.** And the MIC (Escherichia coli [12])?
**A.** 0.5 µg/mL (≈ 1.15 µM)

**Q.** What about the MIC (Acinetobacter baumannii [13]) of the same compound?
**A.** 0.5 µg/mL (≈ 1.15 µM)

**Q.** What about the MIC (Pseudomonas aeruginosa [14]) of the same compound?
**A.** 4 µg/mL (≈ 9.21 µM)

**Q.** What about the MIC (Escherichia coli [15]) of the same compound?
**A.** 0.25 µg/mL (≈ 0.575 µM)

**Q.** What about the MIC (Klebsiella pneumoniae [16]) of the same compound?
**A.** 2 µg/mL (≈ 4.6 µM)

**Q.** What about the MIC (Staphylococcus aureus [17]) of the same compound?
**A.** 0.015 µg/mL (≈ 0.0345 µM)

**Q.** And the MIC (Klebsiella pneumoniae [18])?
**A.** 1 µg/mL (≈ 2.3 µM)

**Q.** And the MIC (Escherichia coli [19])?
**A.** 0.5 µg/mL (≈ 1.15 µM)

**Q.** What about the MIC (Escherichia coli [20]) of the same compound?
**A.** 0.06 µg/mL (≈ 0.138 µM)

**Q.** What about the inhibition at 2 min, 40 µM [21] of the same compound?
**A.** 70.5%
